# The source made the active and inactive calls. No cut-off for these calls is given here. Square brackets hold non-standard residues; d marks the D form. Peptide text beside a SMILES is read from it. * marks the point of attachment. Phe(4-NO2) = N[C@@H](Cc1ccc([N+](=O)[O-])cc1)C(=O)O; 4Abz = Nc1ccc(C(=O)O)cc1; Propionyl = CCC(=O)*; Bz = O=C(c1ccccc1)*; ClAc = O=C(CCl)*
# What was measured:
# [1] = Cytotoxicity against human HepG2(2.2.15) cells after 24 hours following 9 days of treatment by neutral red dye uptake assay; assay type: cell-based; settings: read-out: TC50
# Method in brief: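 2.2.15 cells grown to confluence were treated with compound as in the antiviral assay, with untreated controls on each plate. Toxicity was measured by neutral red uptake (absorbance 510 nm, relative to untreated cells) 24 h after 9 days of treatment, giving TC50.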
# Hepatitis B virus [2] = experiment: Antiviral activity against HBV infected in human HepG2(2.2.15) cells assessed as inhibition of viral DNA replication by measuring HBsAg and HBeAg production at TC50 after 9 days by EIA; assay type: functional, organism-based
# [3] = Selectivity index, ratio of TC50 for human HepG2(2.2.15) cells to IC50 for HBV
# Method in brief: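 Calculated as TC50 (neutral red uptake in 2.2.15 cells) divided by IC50 (HBsAg/HBeAg inhibition by EIA in 2.2.15 cells).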
# Hepatitis B virus [4] = experiment: Antiviral activity against HBV infected in human HepG2(2.2.15) cells assessed as inhibition of viral DNA replication by measuring HBsAg and HBeAg production after 9 days by EIA; assay type: functional, organism-based; settings: HepG2 2.2.15, 216 h
# Method in brief: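 Confluent 2.2.15 cells in RPMI 1640 with 2% FBS received test compounds daily (medium changed daily) for 8 consecutive days in a second protocol. Cells in the 24-well protocol were seeded at 1.0 × 10⁵ cells/mL in MEM with 10% FBS for 24 h. They were then exposed to drug for 9 days, with medium changed every 3 days. Supernatant HBsAg/HBeAg was read by EIA at days 6 and 9, and the test was run twice.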
IC50 (Hepatitis B virus [4]),Structure (SMILES),CC50 at 216 h [1],inhibition (Hepatitis B virus [2]),Selectivity Index [3]
,CC(=O)OC[C@H](Cc1ccccc1)NC(=O)[C@H](Cc1ccccc1)NC(=O)c1ccc(CN(C)C)cc1,508 µM,inactive,
4.37 µM,CCC(=O)Nc1ccc(C(=O)N[C@@H](Cc2ccccc2)C(=O)N[C@@H](Cc2ccc([N+](=O)[O-])cc2)C(=O)OC)cc1 ({Propionyl-4Abz}-Phe-[Phe(4-NO2)]-OMe),147 µM,,33.53
5.39 µM,COC(=O)[C@H](Cc1ccc(O)cc1)NC(=O)[C@H](Cc1ccccc1)NC(=O)c1ccncc1,867 µM,,161.01
2.85 µM,CCC(=O)Nc1ccc(C(=O)N[C@@H](Cc2ccccc2)C(=O)N[C@@H](Cc2ccccc2)C(=O)OC)cc1 ({Propionyl-4Abz}-Phe-Phe-OMe),258 µM,,90.45
,COC(=O)[C@H](Cc1ccccc1)NC(=O)[C@H](Cc1ccccc1)NC(=O)c1ccncc1,1060 µM,inactive,
105 µM,COC(=O)[C@H](Cc1ccccc1)NC(=O)[C@H](Cc1ccccc1)NC(=O)c1ccc(OCCN(C)C)cc1,497 µM,,4.74
28.9 µM,O=C(N[C@@H](Cc1ccccc1)C(=O)N[C@H](CO)Cc1ccccc1)c1ccncc1,214 µM,,7.39
0.71 µM,CC(=O)Nc1ccc(C(=O)N[C@@H](Cc2ccccc2)C(=O)N[C@H](CCl)Cc2ccccc2)cc1,30.1 µM,,42.26
14 µM,CCOc1ccc(C[C@H](NC(=O)[C@H](Cc2ccccc2)NC(=O)c2ccccc2)C(=O)OC)cc1 (Bz-Phe-Tyr(Et)-OMe),818 µM,,58.61
,COC(=O)[C@H](Cc1ccccc1)NC(=O)[C@H](Cc1ccccc1)NC(=O)c1ccc(NC(=O)CN(C)C)cc1,111 µM,inactive,
,COC(=O)[C@H](Cc1ccc([N+](=O)[O-])cc1)NC(=O)[C@H](Cc1ccccc1)NC(=O)c1ccncc1,812 µM,inactive,
174 µM,CCCCOc1ccc(C[C@H](NC(=O)[C@H](Cc2ccccc2)NC(=O)c2ccccc2)C(=O)OC)cc1,1150 µM,,6.6
13.9 µM,O=C(N[C@@H](Cc1ccccc1)C(=O)N[C@H](CO)Cc1ccccc1)c1ccc(CN2CCOCC2)cc1,157 µM,,11.25
,COC(=O)[C@H](Cc1ccccc1)NC(=O)[C@H](Cc1ccccc1)NC(=O)c1ccc(NC(=O)CCl)cc1 ({ClAc-4Abz}-Phe-Phe-OMe),223 µM,inactive,
27.6 µM,CN(C)CCOc1ccc(C(=O)N[C@@H](Cc2ccccc2)C(=O)N[C@H](CO)Cc2ccccc2)cc1,327 µM,,11.86
,CC(=O)OC[C@H](Cc1ccccc1)NC(=O)[C@H](Cc1ccccc1)NC(=O)c1ccc(CN2CCOCC2)cc1,609 µM,inactive,
,COC(=O)[C@H](Cc1ccccc1)NC(=O)[C@H](Cc1ccccc1)NC(=O)c1ccc(NC(=O)CN2CCCC2)cc1,106 µM,inactive,
,CCOc1ccc(C[C@H](NC(=O)[C@H](Cc2ccccc2)NC(=O)c2ccccc2)C(=O)O)cc1 (Bz-Phe-Tyr(Et)-OH),1010 µM,inactive,
20.5 µM,COc1ccc(C[C@H](NC(=O)[C@H](Cc2ccccc2)NC(=O)c2ccccc2)C(=O)[O-])cc1.[Na+] (Bz-Phe-Tyr(Me)-OH),184 µM,,8.99
9.06 µM,COC(=O)[C@H](Cc1ccc(O)cc1)NC(=O)[C@H](Cc1ccccc1)NC(=O)c1ccc(NC(C)=O)cc1 (Ac-[4Abz]-Phe-Tyr-OMe),771 µM,,85.09
14.1 µM,O=C(N[C@@H](Cc1ccccc1)C(=O)N[C@H](CO)Cc1ccccc1)c1ccc(CN2CCCC2)cc1,128 µM,,9.11
,COC(=O)[C@H](Cc1ccc([N+](=O)[O-])cc1)NC(=O)[C@H](Cc1ccc(O)cc1)NC(=O)c1ccncc1,238 µM,inactive,
,CC(=O)Nc1ccc(C(=O)N[C@@H](Cc2ccc(O)cc2)C(=O)N[C@H](CO)Cc2ccccc2)cc1,749 µM,inactive,
64.6 µM,CCCCOc1ccc(C[C@H](NC(=O)[C@H](Cc2ccccc2)NC(=O)c2ccccc2)C(=O)[O-])cc1.[Na+],979 µM,,15.2
,COC(=O)[C@H](Cc1ccccc1)NC(=O)[C@H](Cc1ccc(O)cc1)NC(=O)c1ccncc1,219 µM,inactive,
15.8 µM,CN(C)Cc1ccc(C(=O)N[C@@H](Cc2ccccc2)C(=O)N[C@H](CO)Cc2ccccc2)cc1,188 µM,,11.84
,O=C(N[C@@H](Cc1ccc(O)cc1)C(=O)N[C@H](CO)Cc1ccccc1)c1ccncc1,612 µM,inactive,

# — ChEMBL document CHEMBL1817553, “Synthesis and biological evaluation of Matijing-Su derivatives as potent anti-HBV agents” (Bioorg Med Chem, 2011)
